Assay [1] relates to A549. The assay can be described thus: Cytotoxicity against human A549 cells by MTT assay. Type of assay: functional. The conditions noted are these: read-out: ED50 (the source's name). The procedure, abridged: (§1)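 In vitro growth inhibition of A549 (human lung adenocarcinoma) and K562 (human […] leukemia) tumour cells. Potency is reported as ED50, the 50% effective dose of clonal inhibition, in µg/mL.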
Background: Tetrazolium dyes change colour on reduction, which living cells bring about.

Assay [2] has as its system K562. The experiment in a line: Cytotoxicity against human K562 cells by MTT assay. It is filed as functional. To be noted: read-out: ED50 (the source's name). The procedure, abridged:
as §1

As for `COC(=O)C[C@H]1C(C)(C)[C@H](OC(C)=O)[C@H](OC(C)=O)[C@@H]2O[C@]34CC(=O)O[C@@H](c5ccoc5)[C@]3(C)[C@@H](OC(C)=O)[C@@H](C(=O)[C@@H]4C)[C@@]21C` [CIPADESIN A], the EC50 in assay [1] and in assay [2] was over 5 mg/L throughout.
On to `C=C1[C@@H]2C[C@@]3(C)[C@H](c4ccoc4)OC(=O)C[C@]13O[C@H]1C[C@@H](OC(C)=O)C(C)(C)[C@H](CC(=O)OC)[C@@]1(C)C2=O` [CIPATRIJUGIN A], for which the EC50 in assay [1] and in assay [2] was over 5 mg/L each time.
Turning to `C=C1[C@]2(O)C[C@@]3(C)[C@H](c4ccoc4)OC(=O)C[C@]13O[C@H]1C[C@@H](OC(C)=O)C(C)(C)[C@H](CC(=O)OC)[C@@]1(C)C2=O` [CIPATRIJUGIN B], the EC50 in assay [1] and in assay [2] was over 5 mg/L each time.
With `C=C1[C@]2(OC(C)=O)C[C@@]3(C)[C@H](c4ccoc4)OC(=O)C[C@]13O[C@H]1C[C@@H](OC(C)=O)C(C)(C)[C@H](CC(=O)OC)[C@@]1(C)C2=O` [CIPATRIJUGIN C], the EC50 in assay [1] and in assay [2] was over 5 mg/L throughout.
Take `C=C1[C@H]2C(=O)[C@@]3(C)[C@H](C[C@@H](OC(C)=O)C(C)(C)[C@@H]3CC(=O)OC)O[C@@]13CC(=O)O[C@@H](c1ccoc1)[C@]3(C)[C@H]2OC(C)=O` [CIPATRIJUGIN D]: the EC50 in assay [1] and in assay [2] was over 5 mg/L throughout.
Regarding `COc1cccc2c1C(=O)c1c(O)c3c(c(O)c1C2=O)C[C@@](O)(C(=O)CO)C[C@@H]3O[C@H]1C[C@H](N)[C@H](O)[C@H](C)O1` [DOXORUBICIN], the EC50 in assay [1] and in assay [2] was 0.0595 µM in each case.

The values are drawn from ChEMBL document CHEMBL1141255, “Trijugin-type limonoids from the leaves of Cipadessa cinerascens” (2007).
